Measured values from ChEMBL document CHEMBL1134278, “Design, synthesis, and biological activity of methoctramine-related polyamines as putative G(i) protein activators” (J Med Chem, 2001).

What was measured:
[1] = target: T1, Muscarinic acetylcholine receptor M2 (Homo sapiens, UniProt P08172); assay: biochemical
T1 sequence (P08172 whole entry): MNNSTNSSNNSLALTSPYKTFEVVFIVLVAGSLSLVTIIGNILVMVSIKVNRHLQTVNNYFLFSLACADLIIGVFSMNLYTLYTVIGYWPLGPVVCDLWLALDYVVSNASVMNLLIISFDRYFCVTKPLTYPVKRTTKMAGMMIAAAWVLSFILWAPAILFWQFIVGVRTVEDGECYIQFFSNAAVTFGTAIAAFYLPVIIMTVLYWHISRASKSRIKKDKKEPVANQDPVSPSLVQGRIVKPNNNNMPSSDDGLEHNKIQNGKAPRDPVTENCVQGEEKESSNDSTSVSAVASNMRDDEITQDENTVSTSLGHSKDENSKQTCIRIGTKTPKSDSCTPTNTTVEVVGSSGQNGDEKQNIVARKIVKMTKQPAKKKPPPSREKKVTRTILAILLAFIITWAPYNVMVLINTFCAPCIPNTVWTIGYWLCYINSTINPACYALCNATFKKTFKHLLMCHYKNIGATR

Cavia porcellus [2] = organism: Cavia porcellus; assay: Inotropic response relative to APE (APE = 100) in electrically paced (Hz) guinea pig left atria; type: functional
[3] = target: T2, Muscarinic acetylcholine receptor M1 (Homo sapiens, UniProt P11229); assay: Affinity for human M1 cloned muscarinic receptor subtype expressed in CHO-K1 cells; type: cell-based
T2 sequence (P11229 whole entry): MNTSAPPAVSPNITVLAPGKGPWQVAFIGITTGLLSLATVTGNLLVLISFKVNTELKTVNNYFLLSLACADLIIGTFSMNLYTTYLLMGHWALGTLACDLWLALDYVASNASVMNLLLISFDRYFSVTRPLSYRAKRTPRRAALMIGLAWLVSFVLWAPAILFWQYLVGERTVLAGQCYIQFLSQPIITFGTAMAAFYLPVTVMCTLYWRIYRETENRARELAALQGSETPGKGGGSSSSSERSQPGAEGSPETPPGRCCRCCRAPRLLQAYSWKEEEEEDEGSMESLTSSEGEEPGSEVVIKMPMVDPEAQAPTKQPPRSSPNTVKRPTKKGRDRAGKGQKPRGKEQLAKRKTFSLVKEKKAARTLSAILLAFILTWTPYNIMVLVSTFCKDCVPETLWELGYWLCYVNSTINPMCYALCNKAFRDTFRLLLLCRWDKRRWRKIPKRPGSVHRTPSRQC
How it was run: (§1)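 Radioligand displacement of [³H]NMS in CHO-K1 cells expressing human cloned muscarinic M1–M5 receptors. IC50 values were converted to Ki with the Cheng–Prusoff equation. Results are means ± SE of two to three experiments, each run in triplicate.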

[4] = target: T3, Muscarinic acetylcholine receptor M3 (Homo sapiens, UniProt P20309); assay: Affinity for human M3 cloned muscarinic receptor subtype expressed in CHO-K1 cells; type: cell-based
How it was run: as §1
Target sequence in this assay (P20309 whole entry): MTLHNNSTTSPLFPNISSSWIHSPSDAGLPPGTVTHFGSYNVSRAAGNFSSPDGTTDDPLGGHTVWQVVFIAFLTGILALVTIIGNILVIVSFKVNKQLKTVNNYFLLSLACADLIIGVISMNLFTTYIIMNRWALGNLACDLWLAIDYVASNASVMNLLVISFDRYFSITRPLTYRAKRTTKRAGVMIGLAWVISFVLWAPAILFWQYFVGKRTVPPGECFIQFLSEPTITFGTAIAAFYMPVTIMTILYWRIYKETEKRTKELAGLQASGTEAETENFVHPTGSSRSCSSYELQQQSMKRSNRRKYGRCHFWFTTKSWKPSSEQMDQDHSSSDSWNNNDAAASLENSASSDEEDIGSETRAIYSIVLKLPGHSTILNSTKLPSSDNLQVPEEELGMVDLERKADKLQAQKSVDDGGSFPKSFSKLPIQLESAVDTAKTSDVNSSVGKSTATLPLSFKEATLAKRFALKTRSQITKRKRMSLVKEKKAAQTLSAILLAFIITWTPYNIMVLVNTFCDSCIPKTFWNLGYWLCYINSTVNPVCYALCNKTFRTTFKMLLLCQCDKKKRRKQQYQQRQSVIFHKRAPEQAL

[5] = target: T4, Muscarinic acetylcholine receptor M4 (Homo sapiens, UniProt P08173); assay: Affinity for human M4 cloned muscarinic receptor subtype expressed in CHO-K1 cells; type: cell-based
T4 sequence (P08173 whole entry): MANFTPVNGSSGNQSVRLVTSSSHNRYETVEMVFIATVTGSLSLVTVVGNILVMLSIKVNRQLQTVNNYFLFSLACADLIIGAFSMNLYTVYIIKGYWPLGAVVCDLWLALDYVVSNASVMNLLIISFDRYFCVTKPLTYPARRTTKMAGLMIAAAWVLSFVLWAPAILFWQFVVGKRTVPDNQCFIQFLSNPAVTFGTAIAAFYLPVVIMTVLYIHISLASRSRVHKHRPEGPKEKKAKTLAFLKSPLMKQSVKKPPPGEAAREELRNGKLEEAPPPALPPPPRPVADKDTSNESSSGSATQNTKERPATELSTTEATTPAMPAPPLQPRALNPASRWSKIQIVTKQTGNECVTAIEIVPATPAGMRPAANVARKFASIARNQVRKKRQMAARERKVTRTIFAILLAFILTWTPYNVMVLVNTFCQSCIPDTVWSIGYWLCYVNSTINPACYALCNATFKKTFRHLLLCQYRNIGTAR
How it was run: as §1

Cavia porcellus [6] = organism: Cavia porcellus; assay: Inotropic responses, induced by the compound in electrically paced (Hz) guinea pig left atria; type: functional
How it was run: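 Left atria from guinea pig were electrically driven at 1 Hz, and negative inotropic effect was recorded. Cumulative concentration–response curves were run, with arecaidine propargyl ester (APE) as the muscarinic agonist reference. EC50 came from nonlinear regression curve fitting as the mean ± SE of at least four independent experiments.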

[7] = target: T5, Muscarinic acetylcholine receptor M5 (Homo sapiens, UniProt P08912); assay: Affinity for human muscarinic acetylcholine receptor M5 subtype expressed in CHO-K1 cells; type: cell-based
T5 sequence (P08912 whole entry): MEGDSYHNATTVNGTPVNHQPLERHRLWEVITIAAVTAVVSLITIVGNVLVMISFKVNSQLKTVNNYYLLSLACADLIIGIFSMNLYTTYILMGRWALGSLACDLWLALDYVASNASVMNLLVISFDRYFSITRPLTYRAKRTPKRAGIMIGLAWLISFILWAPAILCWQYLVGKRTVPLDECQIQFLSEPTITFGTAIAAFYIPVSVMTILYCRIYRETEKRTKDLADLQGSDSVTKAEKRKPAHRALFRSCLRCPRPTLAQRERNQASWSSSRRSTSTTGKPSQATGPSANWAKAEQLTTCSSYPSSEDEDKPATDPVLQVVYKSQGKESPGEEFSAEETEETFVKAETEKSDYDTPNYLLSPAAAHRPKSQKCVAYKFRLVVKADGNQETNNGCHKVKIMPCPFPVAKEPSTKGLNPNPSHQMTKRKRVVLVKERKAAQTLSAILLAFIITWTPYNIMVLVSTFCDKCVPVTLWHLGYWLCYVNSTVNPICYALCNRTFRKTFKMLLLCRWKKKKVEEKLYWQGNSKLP
How it was run: as §1

[8] = target: T1, Muscarinic acetylcholine receptor M2; assay: Binding affinity against muscarinic acetylcholine receptor M2
Cavia porcellus [9] = organism: Cavia porcellus; assay: Antagonist affinity, in electrically paced (1 Hz) guinea pig left atria using N-dodecyl lysine amide as agonist
Cavia porcellus [10] = organism: Cavia porcellus; assay: Antagonist affinity, in electrically paced (1 Hz) guinea pig left atria using the APE as agonist; type: functional
How it was run: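 Driven guinea pig left atria paced at 1 Hz, with cumulative agonist concentration–response curves. Each antagonist was tested at one concentration, 0.1 µM, incubated 1 h. pK_B was calculated from the dose ratio as −log{[antagonist]/(DR−1)}. Mean ± SE of four experiments.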

Cavia porcellus [11] = organism: Cavia porcellus; assay: Antagonist affinity, in electrically paced (1 Hz) guinea pig left atria using 1'-[8-(1-(2-methoxy -benzyl)-[4,4']bipiperidinyl)-octyl]-1-(2-methoxy-benzyl)-[4,4']biiperidinyl as agonist; type: functional
How it was run: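 Driven guinea pig left atria paced at 1 Hz. Each antagonist was tested at one concentration, 0.1 µM, incubated 1 h. One tissue received the antagonist and a second untreated tissue served as control, each giving a cumulative agonist concentration–response curve. pK_B = −log{[antagonist]/(DR−1)}. Mean ± SE of four experiments.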

[12] = target: T6, Muscarinic acetylcholine receptor M2 (Homo sapiens) (UniProt P08172); assay: Affinity for human muscarinic acetylcholine receptor M2 expressed in CHO-K1 cells at a concentration of 10 uM; type: cell-based
T6 sequence (whole entry): T1 sequence (P08172 whole entry)

[13] = target: T7, Muscarinic acetylcholine receptor M5 (Homo sapiens) (UniProt P08912); assay: Affinity for human muscarinic acetylcholine receptor M5 subtype expressed in CHO-K1 cells at a concentration of 10 uM; type: cell-based
T7 sequence (whole entry): T5 sequence (P08912 whole entry)

[14] = target: T3, Muscarinic acetylcholine receptor M3; assay: Affinity for human M3 cloned muscarinic receptor subtype expressed in CHO-K1 cells at a concentration of 10 uM; type: cell-based
Target sequence in this assay (P20309 whole entry, looked up): as the sequence (P20309 whole entry) above

[15] = target: T8, Muscarinic acetylcholine receptor M1 (Homo sapiens) (UniProt P11229); assay: Affinity for human M1 cloned muscarinic receptor subtype expressed in CHO-K1 cells at a concentration of 10 uM; type: cell-based
T8 sequence (whole entry): T2 sequence (P11229 whole entry)

[16] = target: T9, Muscarinic acetylcholine receptor M4 (Homo sapiens) (UniProt P08173); assay: Affinity for human M4 cloned muscarinic receptor subtype expressed in CHO-K1 cells at a concentration of 10 uM; type: cell-based
T9 sequence (whole entry): T4 sequence (P08173 whole entry)

| EC50 (Cavia porcellus [6]) [nM] | Reduction [12] [%] | Reduction [13] [%] | Reduction [14] [%] | Reduction [15] [%] | Reduction [16] [%] | Compound | Relative efficacy (Cavia porcellus [2]) | other results |
| --- | --- | --- | --- | --- | --- | --- | --- | --- |
| 0.224 |  |  |  |  |  | COc1ccccc1CN1CCC(C2CCN(CCCCCCCCN3CCC(C4CCN(Cc5ccccc5OC)CC4)CC3)CC2)CC1 [PIPERTRAMINE] | 84 | Ki [8]: 8.6 nM; Ki [3]: 19.8 nM; Ki [4]: 422 nM; Ki [5]: 15.3 nM; Ki [7]: 105 nM |
| 0.339 | 13 | 24 | 17 | 17 | 0 | CCCCCCCCCCCCNC(CCCCN)C(N)=O (configuration not stated) | 82 |  |
| 0.603 | 35 | 25 | 12 | 17 | 25 | COc1ccccc1CN1CCC(C2CCN(C)CC2)CC1 | 70 |  |
| 0.525 | 49 | 29 | 12 | 22 | 28 | COc1ccccc1CN1CCC(C2CCNCC2)CC1 | 75 |  |

The remaining lines, values behind:

| Compound | EC50 (Cavia porcellus [6]) [nM] | Reduction [12] [%] | Reduction [13] [%] | Reduction [14] [%] | Reduction [15] [%] | Reduction [16] [%] | Relative efficacy (Cavia porcellus [2]) | other results |
| --- | --- | --- | --- | --- | --- | --- | --- | --- |
| COc1ccccc1CN1CCC(C2CCN(C(=O)CCCCCCC(=O)N3CCC(C4CCN(Cc5ccccc5OC)CC4)CC3)CC2)CC1 [PIPERTRAMINE AMIDE] | 0.398 |  |  |  |  |  | 85 | Ki [1]: 9.2 nM; Ki [3]: 108 nM; Ki [4]: 97.2 nM; Ki [5]: 16.6 nM; Ki [7]: 183 nM |
| C#CCOC(=O)C1=CCCN(C)C1 [ARECAIDINE PROPARGYL ESTER] | 7.08 |  |  |  |  |  | 100 |  |
| CN1[C@@H]2CC[C@H]1C[C@@H](OC(=O)C(CO)c1ccccc1)C2 (some centres not stated) [ATROPINE] |  |  |  |  |  |  |  | pKB (Cavia porcellus [9]): 7.45; pKB (Cavia porcellus [10]): 9.15; pKB (Cavia porcellus [11]): 7.18 |
| COc1ccccc1CN1CCC(C2CCN(C(C)=O)CC2)CC1 | 1.29 |  |  |  |  |  | 79 |  |
